Activity calls are given as the source filed them. No cut-off for these calls is given here.
What was measured:
Acetylcholinesterase [1] = target: T1, Acetylcholinesterase (Electrophorus electricus, UniProt O42275); assay: Inhibition of electric eel AChE by Ellman's method
Cholinesterase = Cholinesterase (Equus caballus, UniProt P81908); assay: Inhibition of equine serum BuChE by Ellman's method
Procedure, shortened: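 Ellman's method with equine serum BuChE, run as for AChE; triplicate experiments; IC50 (50% inhibitory concentration) as mean ± SD of three independent experiments.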

[2] = target: Amyloid-beta precursor protein (Homo sapiens) (UniProt P05067); assay: Inhibition of copper-induced amyloid beta (1 to 42) (unknown origin) aggregation at 50 uM by thioflavin T based fluorescence assay relative to control
Amyloid-beta precursor protein (Homo sapiens), sequence (P05067 whole entry): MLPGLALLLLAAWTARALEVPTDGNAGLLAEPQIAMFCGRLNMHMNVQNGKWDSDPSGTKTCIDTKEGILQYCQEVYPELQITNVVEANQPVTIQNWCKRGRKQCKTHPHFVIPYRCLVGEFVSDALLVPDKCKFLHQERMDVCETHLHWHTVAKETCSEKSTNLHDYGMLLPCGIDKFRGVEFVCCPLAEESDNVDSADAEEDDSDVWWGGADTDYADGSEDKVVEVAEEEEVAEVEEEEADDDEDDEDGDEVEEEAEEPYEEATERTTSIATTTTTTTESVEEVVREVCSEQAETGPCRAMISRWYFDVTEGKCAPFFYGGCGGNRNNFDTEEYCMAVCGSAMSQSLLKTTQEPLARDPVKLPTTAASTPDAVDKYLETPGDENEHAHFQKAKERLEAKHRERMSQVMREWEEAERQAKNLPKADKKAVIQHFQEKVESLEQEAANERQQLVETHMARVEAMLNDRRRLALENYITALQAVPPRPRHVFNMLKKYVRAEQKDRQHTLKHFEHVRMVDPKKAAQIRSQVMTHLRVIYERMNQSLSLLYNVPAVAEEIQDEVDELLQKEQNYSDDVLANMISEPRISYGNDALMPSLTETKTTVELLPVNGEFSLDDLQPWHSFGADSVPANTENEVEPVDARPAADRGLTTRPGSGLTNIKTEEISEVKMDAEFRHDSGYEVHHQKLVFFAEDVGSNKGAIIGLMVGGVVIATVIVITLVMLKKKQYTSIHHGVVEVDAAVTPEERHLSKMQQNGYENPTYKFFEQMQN
Procedure, shortened: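 Thioflavin T fluorescence assay of copper-mediated Aβ1-42 aggregation; test sample at 50 μM; curcumin as reference anti-amyloidogenic agent; percentage inhibition of aggregation estimated.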

SH-SY5Y = assay: Cytotoxicity against human SH-SY5Y cells at 0.001 to 100 uM after 24 hrs by MTT assay
Acetylcholinesterase [3] = target: T1, Acetylcholinesterase; assay: Mixed type inhibition of electric eel AChE assessed as inhibition constant using varying levels of acetylthiocholine as substrate by reciprocal Lineweaver-Burk plot analysis
Procedure, shortened: (§1)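 Kinetics with electric eel AChE (Ellman's method): no inhibitor plus three inhibitor concentrations, substrate varied over […] (so in the source); double-reciprocal Lineweaver-Burk plots overlaid; slope/intercept changes and intersection quadrant used to assign inhibition type; Ki calculated from the plots.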

[4] = target: Acetylcholinesterase (Electrophorus electricus) (UniProt O42275); assay: Mixed type inhibition of electric eel AChE assessed as decrease in Vmax by reciprocal Lineweaver-Burk plot analysis; procedure, shortened: as §1
Acetylcholinesterase (Electrophorus electricus), sequence (O42275 24-633 limits assumed): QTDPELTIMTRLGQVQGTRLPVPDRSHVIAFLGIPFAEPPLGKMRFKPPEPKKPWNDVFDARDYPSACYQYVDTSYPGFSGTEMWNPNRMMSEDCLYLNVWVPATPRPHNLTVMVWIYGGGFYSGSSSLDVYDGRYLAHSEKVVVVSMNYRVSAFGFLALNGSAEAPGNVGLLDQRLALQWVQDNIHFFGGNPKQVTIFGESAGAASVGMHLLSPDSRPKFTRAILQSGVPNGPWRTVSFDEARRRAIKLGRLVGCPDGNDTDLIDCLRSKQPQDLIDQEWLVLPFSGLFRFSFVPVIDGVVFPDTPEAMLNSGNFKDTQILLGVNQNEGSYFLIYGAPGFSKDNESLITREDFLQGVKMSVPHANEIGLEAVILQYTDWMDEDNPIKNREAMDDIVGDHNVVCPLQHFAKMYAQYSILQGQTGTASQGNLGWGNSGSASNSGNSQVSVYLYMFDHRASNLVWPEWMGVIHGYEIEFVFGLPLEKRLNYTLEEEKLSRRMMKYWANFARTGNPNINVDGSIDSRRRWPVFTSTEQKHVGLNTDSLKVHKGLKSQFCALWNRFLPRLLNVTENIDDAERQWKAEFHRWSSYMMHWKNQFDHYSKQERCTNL

[5] = target: Acetylcholinesterase (Electrophorus electricus) (UniProt O42275); assay: Mixed type inhibition of electric eel AChE assessed as increase in Km by reciprocal Lineweaver-Burk plot analysis; procedure, shortened: as §1
[6] = target: Cholinesterase (Equus caballus) (UniProt P81908); assay: Inhibition of equine serum BuChE at 50 to 100 uM by Ellman's method; details: dose microM 50-100
Cholinesterase (Equus caballus), sequence (P81908 whole entry): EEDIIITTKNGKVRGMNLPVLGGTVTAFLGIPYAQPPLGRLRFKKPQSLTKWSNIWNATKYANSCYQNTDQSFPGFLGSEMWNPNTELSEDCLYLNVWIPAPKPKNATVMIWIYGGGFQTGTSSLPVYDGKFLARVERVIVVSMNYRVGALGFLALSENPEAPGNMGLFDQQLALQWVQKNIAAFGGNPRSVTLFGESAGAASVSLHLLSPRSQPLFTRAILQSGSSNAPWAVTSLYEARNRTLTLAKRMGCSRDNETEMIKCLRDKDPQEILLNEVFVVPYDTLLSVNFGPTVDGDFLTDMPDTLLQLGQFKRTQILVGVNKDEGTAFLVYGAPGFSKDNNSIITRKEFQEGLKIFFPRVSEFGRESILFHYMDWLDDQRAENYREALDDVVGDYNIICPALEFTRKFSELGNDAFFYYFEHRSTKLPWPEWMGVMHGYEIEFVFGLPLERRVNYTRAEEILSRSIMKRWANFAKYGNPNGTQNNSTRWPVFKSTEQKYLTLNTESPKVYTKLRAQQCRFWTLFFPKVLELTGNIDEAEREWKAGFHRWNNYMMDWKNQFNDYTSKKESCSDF
Procedure, shortened: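 Equine serum BuChE by Ellman's method, with the test compound at two additional single concentrations, 50 and 100 μM; inhibition read at each.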

[7] = Metal chelating activity assessed as compound-Cu2+ complex formation by measuring blue shift in absorption intensity at 5 uM by UV spectra analysis
[8] = Metal chelating activity assessed as compound-Fe2+ complex formation by measuring blue shift in absorption intensity at 5 uM by UV spectra analysis
[9] = Metal chelating activity assessed as compound-Zn2+ complex formation by measuring blue shift in absorption intensity at 5 uM by UV spectra analysis
[10] = Metal chelating activity assessed as formation of Cu2+-compound complex stoichiometry ratio of 2:1 at 5 uM in presence of CuCl2 by UV spectra analysis
DNA [11] = assay: Protection against Fenton reagent-induced Escherichia coli plasmid pBR322 DNA cleavage assessed as reduction in supercoiled circular DNA(1) form to open circular DNA(2) at 0.2 to 1 mM; type: nucleic-acid assay; details: dose mM 0.2-1
DNA [12] = assay: Protection against Fenton reagent-induced Escherichia coli plasmid pBR322 DNA cleavage assessed as reduction in supercoiled circular DNA(1) form to linear circular DNA(3) at 0.2 to 1 mM; type: nucleic-acid assay; details: dose mM 0.2-1
[13] = Metal chelating activity assessed as compound-Mg2+ complex formation by measuring blue shift in absorption intensity at 5 uM by UV spectra analysis

Cholinesterase, sequence (P81908 whole entry): as above
T1 sequence (O42275 whole entry): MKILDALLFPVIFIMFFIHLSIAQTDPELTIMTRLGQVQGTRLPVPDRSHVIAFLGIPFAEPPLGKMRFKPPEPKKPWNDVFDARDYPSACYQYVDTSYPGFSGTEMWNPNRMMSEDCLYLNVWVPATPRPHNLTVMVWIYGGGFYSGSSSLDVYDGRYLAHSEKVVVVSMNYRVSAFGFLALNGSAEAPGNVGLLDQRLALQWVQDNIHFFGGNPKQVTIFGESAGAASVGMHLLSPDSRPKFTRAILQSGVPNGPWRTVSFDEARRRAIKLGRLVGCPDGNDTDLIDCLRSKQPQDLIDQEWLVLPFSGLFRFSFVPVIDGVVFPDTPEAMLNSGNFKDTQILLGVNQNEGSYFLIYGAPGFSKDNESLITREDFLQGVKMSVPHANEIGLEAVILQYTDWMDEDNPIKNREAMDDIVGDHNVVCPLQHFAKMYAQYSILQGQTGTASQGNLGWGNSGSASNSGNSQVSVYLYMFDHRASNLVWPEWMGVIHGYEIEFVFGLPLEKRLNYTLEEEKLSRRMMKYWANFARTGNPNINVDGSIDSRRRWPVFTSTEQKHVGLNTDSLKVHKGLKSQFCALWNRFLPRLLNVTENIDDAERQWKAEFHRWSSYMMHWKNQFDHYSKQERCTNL

Compound: O=c1ccc2ccc(OCCn3cc(COn4nnc5ccccc54)nn3)cc2o1
- IC50 (Acetylcholinesterase [1]): 2010 nM
- IC50 (Cholinesterase): ≥ 10 µM
- inhibition [2]: 11.4%

Compound: O=c1ccc2ccc(OCCCCCn3cc(Cn4nnc5ccccc54)nn3)cc2o1
- IC50 (Acetylcholinesterase [1]): 5430 nM
- IC50 (Cholinesterase): ≥ 10 µM
- inhibition [2]: < 10%

Compound: O=c1cc(OCCn2cc(Cn3nnc4ccccc43)nn2)c2ccccc2o1
- IC50 (Acetylcholinesterase [1]): 97 nM
- IC50 (Cholinesterase): ≥ 10 µM
- inhibition [2]: 36.7%

Compound: O=c1cc(OCCCn2cc(COn3nnc4ccccc43)nn2)c2ccccc2o1
- IC50 (Acetylcholinesterase [1]): 1320 nM
- IC50 (Cholinesterase): ≥ 10 µM
- inhibition [2]: < 10%

Compound: O=c1ccc2ccc(OCCCCCCn3cc(Cn4nnc5ccccc54)nn3)cc2o1
- IC50 (Acetylcholinesterase [1]): ≥ 10000 nM
- IC50 (Cholinesterase): ≥ 10 µM
- inhibition [2]: < 10%

Compound: O=c1cc(OCCCCn2cc(COn3nnc4ccccc43)nn2)c2ccccc2o1
- IC50 (Acetylcholinesterase [1]): 3230 nM
- IC50 (Cholinesterase): ≥ 10 µM
- inhibition [2]: < 10%

Compound: O=c1ccc2ccc(OCCCCCCn3cc(COn4nnc5ccccc54)nn3)cc2o1
- IC50 (Acetylcholinesterase [1]): ≥ 10000 nM
- IC50 (Cholinesterase): ≥ 10 µM
- inhibition [2]: < 10%

Compound: O=c1ccc2ccc(OCCCn3cc(Cn4nc5ccccc5n4)nn3)cc2o1
- IC50 (Acetylcholinesterase [1]): 1160 nM
- IC50 (Cholinesterase): ≥ 10 µM
- inhibition [2]: < 10%

Compound: O=c1cc(OCCCCn2cc(Cn3nc4ccccc4n3)nn2)c2ccccc2o1
- IC50 (Acetylcholinesterase [1]): 2090 nM
- IC50 (Cholinesterase): ≥ 10 µM
- inhibition [2]: < 10%

Compound: O=c1cc(OCCCCCCn2cc(Cn3nnc4ccccc43)nn2)c2ccccc2o1
- IC50 (Acetylcholinesterase [1]): 5420 nM
- IC50 (Cholinesterase): ≥ 10 µM
- inhibition [2]: < 10%

Compound: O=c1ccc2ccc(OCCCCCn3cc(Cn4nc5ccccc5n4)nn3)cc2o1
- IC50 (Acetylcholinesterase [1]): ≥ 10000 nM
- IC50 (Cholinesterase): ≥ 10 µM
- inhibition [2]: < 10%

Compound: O=c1ccc2ccc(OCCCn3cc(Cn4nnc5ccccc54)nn3)cc2o1
- IC50 (Acetylcholinesterase [1]): 2920 nM
- IC50 (Cholinesterase): ≥ 10 µM
- inhibition [2]: 15.9%

Compound: O=c1ccc2ccc(OCCCCn3cc(COn4nnc5ccccc54)nn3)cc2o1
- IC50 (Acetylcholinesterase [1]): ≥ 10000 nM
- IC50 (Cholinesterase): ≥ 10 µM
- inhibition [2]: < 10%

Compound: O=c1ccc2ccc(OCCCn3cc(COn4nnc5ccccc54)nn3)cc2o1
- IC50 (Acetylcholinesterase [1]): 1980 nM
- IC50 (Cholinesterase): ≥ 10 µM
- inhibition [2]: < 10%

Compound: O=c1cc(OCCCCCn2cc(COn3nnc4ccccc43)nn2)c2ccccc2o1
- IC50 (Acetylcholinesterase [1]): ≥ 10000 nM
- IC50 (Cholinesterase): ≥ 10 µM
- inhibition [2]: < 10%

Compound: O=c1cc(OCCCCCCn2cc(COn3nnc4ccccc43)nn2)c2ccccc2o1
- IC50 (Acetylcholinesterase [1]): ≥ 10000 nM
- IC50 (Cholinesterase): ≥ 10 µM
- inhibition [2]: < 10%

Compound: O=c1cc(OCCCCn2cc(Cn3nnc4ccccc43)nn2)c2ccccc2o1
- IC50 (Acetylcholinesterase [1]): 234 nM
- IC50 (Cholinesterase): ≥ 10 µM
- inhibition [2]: 22.4%

Compound: O=c1cc(OCCCCCn2cc(Cn3nnc4ccccc43)nn2)c2ccccc2o1
- IC50 (Acetylcholinesterase [1]): 1140 nM
- IC50 (Cholinesterase): ≥ 10 µM
- inhibition [2]: 11.4%

Compound: O=c1ccc2ccc(OCCCCCCn3cc(Cn4nc5ccccc5n4)nn3)cc2o1
- IC50 (Acetylcholinesterase [1]): ≥ 10000 nM
- IC50 (Cholinesterase): ≥ 10 µM
- inhibition [2]: < 10%

Compound: O=c1ccc2ccc(OCCn3cc(Cn4nnc5ccccc54)nn3)cc2o1
- IC50 (Acetylcholinesterase [1]): 2110 nM
- IC50 (Cholinesterase): ≥ 10 µM
- inhibition [2]: 29.4%

Compound: O=c1ccc2ccc(OCCn3cc(Cn4nc5ccccc5n4)nn3)cc2o1
- IC50 (Acetylcholinesterase [1]): 1180 nM
- IC50 (Cholinesterase): ≥ 10 µM
- inhibition [2]: < 10%

Compound: O=c1cc(OCCn2cc(COn3nnc4ccccc43)nn2)c2ccccc2o1
- IC50 (Acetylcholinesterase [1]): 4320 nM
- IC50 (Cholinesterase): ≥ 10 µM
- inhibition [2]: 16.2%

Compound: O=c1ccc2ccc(OCCCCn3cc(Cn4nc5ccccc5n4)nn3)cc2o1
- IC50 (Acetylcholinesterase [1]): 5440 nM
- IC50 (Cholinesterase): ≥ 10 µM
- inhibition [2]: < 10%

Compound: O=c1cc(OCCn2cc(Cn3nc4ccccc4n3)nn2)c2ccccc2o1
- IC50 (Acetylcholinesterase [1]): 1890 nM
- IC50 (Cholinesterase): ≥ 10 µM
- inhibition [2]: < 10%

Compound: O=c1ccc2ccc(OCCCCn3cc(Cn4nnc5ccccc54)nn3)cc2o1
- IC50 (Acetylcholinesterase [1]): 4330 nM
- IC50 (Cholinesterase): ≥ 10 µM
- inhibition [2]: 11.4%

Compound: COc1cc2c(cc1OC)C(=O)C(CC1CCN(Cc3ccccc3)CC1)C2 (stereo not drawn) [DONEPEZIL]
- Activity (SH-SY5Y): Non-Toxic

Compound: O=c1ccc2ccc(OCCCCCn3cc(COn4nnc5ccccc54)nn3)cc2o1
- IC50 (Acetylcholinesterase [1]): ≥ 10000 nM
- IC50 (Cholinesterase): ≥ 10 µM
- inhibition [2]: < 10%

Compound: O=c1cc(OCCCn2cc(Cn3nc4ccccc4n3)nn2)c2ccccc2o1
- IC50 (Acetylcholinesterase [1]): 1670 nM
- IC50 (Cholinesterase): ≥ 10 µM
- inhibition [2]: < 10%

Compound: O=c1cc(OCCCCCn2cc(Cn3nc4ccccc4n3)nn2)c2ccccc2o1
- IC50 (Acetylcholinesterase [1]): 4810 nM
- IC50 (Cholinesterase): ≥ 10 µM
- inhibition [2]: < 10%

Compound: O=c1cc(OCCCCCCn2cc(Cn3nc4ccccc4n3)nn2)c2ccccc2o1
- IC50 (Acetylcholinesterase [1]): 6230 nM
- IC50 (Cholinesterase): ≥ 10 µM
- inhibition [2]: < 10%

Compound: O=c1cc(OCCCn2cc(Cn3nnc4ccccc43)nn2)c2ccccc2o1
- IC50 (Acetylcholinesterase [1]): 59 nM
- IC50 (Cholinesterase): ≥ 10 µM
- inhibition [2]: 34.3%
- Ki (Acetylcholinesterase [3]): 0.0417 nM
- inhibition [4]: Active
- inhibition [5]: Active
- inhibition [6]: Active
- Activity [7]: Active
- Activity [8]: Active
- Activity [9]: Active
- Activity [10]: Active
- Activity (DNA [11]): Active
- Activity (DNA [12]): Active
- Activity (SH-SY5Y): Non-Toxic
- Activity [13]: inactive

— ChEMBL document CHEMBL4725340, “New coumarin-benzotriazole based hybrid molecules as inhibitors of acetylcholinesterase and amyloid aggregation” (Bioorg Med Chem Lett, 2020)
